Experimental data reported in ChEMBL document CHEMBL1134439, “Radioiodinated styrylbenzenes and thioflavins as probes for amyloid aggregates” (J Med Chem, 2001).
Where “and” joins values, the source holds several entries; their conditions need not be identical. Equal entries are not always repeated.

What was measured:
Mus musculus [1] = assay: Biodistribution was measured in mice kidney 60 minutes after intravenous injection of [125I]-labeled styrylbenzene.; format: ADME, organism-based; settings: in vivo, 1 h
Outline: (§1)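 ICR mice (2-3 months old, 20-30 g) under ether anesthesia received 5-10 µCi ¹²⁵I tracer in 0.15 mL saline by tail-vein injection. Animals were killed by cardiac excision at set times post-injection. Organs were removed, weighed and γ-counted. Values are % dose per organ against diluted injectate aliquots, taking blood and muscle as 7% and 40% of body weight. Mean of 3-4 mice ± SD.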

Mus musculus [2] = assay: Biodistribution was measured in mice brain 30 minutes after intravenous injection of [125I]-labeled styrylbenzene; format: ADME, organism-based; settings: in vivo, 0.5 h; outline: as §1
Mus musculus [3] = assay: Biodistribution was measured in mice kidney 30 minutes after intravenous injection of [125I]-labeled styrylbenzene.; format: ADME, organism-based; settings: in vivo, 0.5 h; outline: as §1
Mus musculus [4] = assay: Biodistribution was measured in mice heart 5 minutes after intravenous injection of [125I]-labeled styrylbenzene.; format: ADME, organism-based; settings: in vivo; outline: as §1
Mus musculus [5] = assay: Biodistribution was measured in mice kidney 5 minutes after intravenous injection of [125I]-labeled styrylbenzene.; format: ADME, organism-based; settings: in vivo; outline: as §1
Mus musculus [6] = assay: Biodistribution was measured in mice brain 60 minutes after intravenous injection of [125I]-labeled styrylbenzene; format: ADME, organism-based; settings: in vivo, 1 h; outline: as §1
Mus musculus [7] = assay: Biodistribution was measured in mice lung 5 minutes after intravenous injection of [125I]-labeled styrylbenzene.; format: ADME, organism-based; settings: in vivo; outline: as §1
Mus musculus [8] = assay: Biodistribution was measured in mice spleen 5 minutes after intravenous injection of [125I]-labeled styrylbenzene.; format: ADME, organism-based; settings: in vivo
Outline: (§2)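 ICR mice (2-3 months old, 20-30 g) under ether anesthesia; 0.15 mL saline containing 5-10 µCi ¹²⁵I tracer injected into tail vein. Sacrifice by cardiac excision at set times; organs removed, weighed, γ-counted. Expressed as % dose per organ versus diluted aliquots of injectate. Mean of three or four mice ± SD.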

Mus musculus [9] = assay: Biodistribution was measured in mice heart 30 minutes after intravenous injection of [125I]-labeled styrylbenzene.; format: ADME, organism-based; settings: in vivo, 0.5 h; outline: as §1
Mus musculus [10] = assay: Biodistribution was measured in mice muscle 5 minutes after intravenous injection of [125I]-labeled styrylbenzene.; format: ADME, organism-based, Muscle tissue; settings: in vivo; outline: as §1
Mus musculus [11] = assay: Biodistribution was measured in mice blood 60 minutes after intravenous injection of [125I]-labeled styrylbenzene.; format: ADME, organism-based; settings: in vivo, 1 h; outline: as §1
[12] = target: T1, Amyloid-beta precursor protein (Homo sapiens, UniProt P05067); assay: Inhibition constant for amyloid beta compared to [125I]TZDM
T1 sequence (P05067 whole entry): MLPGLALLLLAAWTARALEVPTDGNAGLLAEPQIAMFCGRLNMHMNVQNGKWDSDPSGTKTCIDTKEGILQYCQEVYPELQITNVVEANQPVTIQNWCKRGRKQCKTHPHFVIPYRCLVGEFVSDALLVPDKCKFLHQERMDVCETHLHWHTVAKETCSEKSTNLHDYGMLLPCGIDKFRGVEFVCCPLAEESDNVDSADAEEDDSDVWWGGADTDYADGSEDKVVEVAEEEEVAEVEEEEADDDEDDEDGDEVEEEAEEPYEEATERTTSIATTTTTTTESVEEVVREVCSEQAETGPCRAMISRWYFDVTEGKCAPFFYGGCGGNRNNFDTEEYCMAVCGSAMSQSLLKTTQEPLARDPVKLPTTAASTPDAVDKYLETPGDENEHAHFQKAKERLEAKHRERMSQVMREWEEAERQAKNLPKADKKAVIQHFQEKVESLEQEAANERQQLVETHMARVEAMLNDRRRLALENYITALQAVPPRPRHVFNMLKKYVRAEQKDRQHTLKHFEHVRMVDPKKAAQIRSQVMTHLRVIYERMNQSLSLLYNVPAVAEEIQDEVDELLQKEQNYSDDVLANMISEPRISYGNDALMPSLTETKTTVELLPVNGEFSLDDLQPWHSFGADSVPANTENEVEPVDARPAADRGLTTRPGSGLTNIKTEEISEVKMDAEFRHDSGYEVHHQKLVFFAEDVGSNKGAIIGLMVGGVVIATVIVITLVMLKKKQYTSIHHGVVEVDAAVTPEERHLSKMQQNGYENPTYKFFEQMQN
Outline: (§3)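 Aβ(1-40) or Aβ(1-42) aggregated at 0.5 or 0.25 mg/mL respectively in pH 7.4 buffer (10 mM sodium phosphate, 1 mM EDTA), 37 °C, 36-42 h with shaking. Competition against ¹²⁵I radioligand with fibrils 10-50 nM (final), 10% EtOH, 1 mL. Incubation 3 h room temperature. Bound ligand collected by GF/B filtration, γ-counted. Ki by nonlinear regression. Mean ± SEM, three experiments in duplicate.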

Mus musculus [13] = assay: Biodistribution was measured in mice blood 30 minutes after intravenous injection of [125I]-labeled styrylbenzene.; format: ADME, organism-based; settings: in vivo, 0.5 h; outline: as §1
Mus musculus [14] = assay: Biodistribution was measured in mice spleen 60 minutes after intravenous injection of [125I]-labeled styrylbenzene.; format: ADME, organism-based; settings: in vivo, 1 h; outline: as §2
Mus musculus [15] = assay: Biodistribution was measured in mice liver 30 minutes after intravenous injection of [125I]-labeled styrylbenzene.; format: ADME, organism-based; settings: in vivo, 0.5 h; outline: as §1
Mus musculus [16] = assay: Biodistribution was measured in mice skin 30 minutes after intravenous injection of [125I]-labeled styrylbenzene.; format: ADME, organism-based, Zone of skin; settings: in vivo, 0.5 h; outline: as §1
Mus musculus [17] = assay: Biodistribution was measured in mice liver 60 minutes after intravenous injection of [125I]-labeled styrylbenzene.; format: ADME, organism-based; settings: in vivo, 1 h; outline: as §1
Mus musculus [18] = assay: Biodistribution was measured in mice lung 60 minutes after intravenous injection of [125I]-labeled styrylbenzene.; format: ADME, organism-based; settings: in vivo, 1 h; outline: as §1
Mus musculus [19] = assay: Biodistribution was measured in mice skin 60 minutes after intravenous injection of [125I]-labeled styrylbenzene.; format: ADME, organism-based, Zone of skin; settings: in vivo, 1 h; outline: as §1
Mus musculus [20] = assay: Biodistribution was measured in mice muscle 60 minutes after intravenous injection of [125I]-labeled styrylbenzene.; format: ADME, organism-based, Muscle tissue; settings: in vivo, 1 h; outline: as §1
Mus musculus [21] = assay: Biodistribution was measured in mice lung 30 minutes after intravenous injection of [125I]-labeled styrylbenzene.; format: ADME, organism-based; settings: in vivo, 0.5 h; outline: as §1
Mus musculus [22] = assay: Biodistribution was measured in mice muscle 30 minutes after intravenous injection of [125I]-labeled styrylbenzene.; format: ADME, organism-based, Muscle tissue; settings: in vivo, 0.5 h; outline: as §1
Mus musculus [23] = assay: Biodistribution was measured in mice blood 5 minutes after intravenous injection of [125I]-labeled styrylbenzene.; format: ADME, organism-based; settings: in vivo; outline: as §1
Mus musculus [24] = assay: Biodistribution was measured in mice heart 60 minutes after intravenous injection of [125I]-labeled styrylbenzene.; format: ADME, organism-based; settings: in vivo, 1 h; outline: as §1
[25] = target: T1, Amyloid-beta precursor protein; assay: Inhibition constant for aggregates of amyloid beta compared to [125I]IMSB; outline: as §3
Mus musculus [26] = assay: Biodistribution was measured in mice liver 5 minutes after intravenous injection of [125I]-labeled styrylbenzene.; format: ADME, organism-based; settings: in vivo; outline: as §1
Mus musculus [27] = assay: Biodistribution was measured in mice skin 5 minutes after intravenous injection of [125I]-labeled styrylbenzene.; format: ADME, organism-based, Zone of skin; settings: in vivo; outline: as §1
Mus musculus [28] = assay: Biodistribution was measured in mice spleen 30 minutes after intravenous injection of [125I]-labeled styrylbenzene.; format: ADME, organism-based; settings: in vivo, 0.5 h; outline: as §2
Mus musculus [29] = assay: Biodistribution was measured in mice brain 5 minutes after intravenous injection of [125I]-labeled styrylbenzene; format: ADME, organism-based; settings: in vivo; outline: as §1

Dose/organ (Mus musculus [1]): 0.23%
Dose/organ (Mus musculus [2]): 0.03%
Dose/organ (Mus musculus [3]): 0.46%
Dose/organ (Mus musculus [4]): 0.43%
Dose/organ (Mus musculus [5]): 1.31%
Dose/organ (Mus musculus [6]): 0.02%
Dose/organ (Mus musculus [7]): 0.89%
Dose/organ (Mus musculus [8]): 0.17%
Dose/organ (Mus musculus [9]): 0.18%
Dose/organ (Mus musculus [10]): 3.16%
Dose/organ (Mus musculus [11]): 2.17%
Ki [12]: > 1000 nM
Dose/organ (Mus musculus [13]): 5.19%
Dose/organ (Mus musculus [14]): 0.03%
Dose/organ (Mus musculus [15]): 24.47%
Dose/organ (Mus musculus [16]): 1.44%
Dose/organ (Mus musculus [17]): 6.14%
Dose/organ (Mus musculus [18]): 0.16%
Dose/organ (Mus musculus [19]): 1.02%
Dose/organ (Mus musculus [20]): 1.3%
Dose/organ (Mus musculus [21]): 0.31%
Dose/organ (Mus musculus [22]): 1.82%
Dose/organ (Mus musculus [23]): 22.52%
Dose/organ (Mus musculus [24]): 0.12%
Ki [25]: 0.17 nM and 0.8 nM
Dose/organ (Mus musculus [26]): 47.85%
Dose/organ (Mus musculus [27]): 1.56%
Dose/organ (Mus musculus [28]): 0.07%
Dose/organ (Mus musculus [29]): 0.14%
SMILES: COc1ccc(/C=C/c2ccc(/C=C/c3ccc(OC)c(C(=O)O)c3)c(I)c2)cc1C(=O)O
